Here are results for twelve compounds from ChEMBL document CHEMBL3758096, “1-[3-(2-Hydroxyethylsulfanyl)propanoyl]-3,5-bis(benzylidene)-4-piperidones: A novel cluster of P-glycoprotein dependent multidrug resistance modulators” (Bioorg Med Chem Lett, 2016).

Each structure is given as a SMILES string.

T1 sequence (P08183 whole entry): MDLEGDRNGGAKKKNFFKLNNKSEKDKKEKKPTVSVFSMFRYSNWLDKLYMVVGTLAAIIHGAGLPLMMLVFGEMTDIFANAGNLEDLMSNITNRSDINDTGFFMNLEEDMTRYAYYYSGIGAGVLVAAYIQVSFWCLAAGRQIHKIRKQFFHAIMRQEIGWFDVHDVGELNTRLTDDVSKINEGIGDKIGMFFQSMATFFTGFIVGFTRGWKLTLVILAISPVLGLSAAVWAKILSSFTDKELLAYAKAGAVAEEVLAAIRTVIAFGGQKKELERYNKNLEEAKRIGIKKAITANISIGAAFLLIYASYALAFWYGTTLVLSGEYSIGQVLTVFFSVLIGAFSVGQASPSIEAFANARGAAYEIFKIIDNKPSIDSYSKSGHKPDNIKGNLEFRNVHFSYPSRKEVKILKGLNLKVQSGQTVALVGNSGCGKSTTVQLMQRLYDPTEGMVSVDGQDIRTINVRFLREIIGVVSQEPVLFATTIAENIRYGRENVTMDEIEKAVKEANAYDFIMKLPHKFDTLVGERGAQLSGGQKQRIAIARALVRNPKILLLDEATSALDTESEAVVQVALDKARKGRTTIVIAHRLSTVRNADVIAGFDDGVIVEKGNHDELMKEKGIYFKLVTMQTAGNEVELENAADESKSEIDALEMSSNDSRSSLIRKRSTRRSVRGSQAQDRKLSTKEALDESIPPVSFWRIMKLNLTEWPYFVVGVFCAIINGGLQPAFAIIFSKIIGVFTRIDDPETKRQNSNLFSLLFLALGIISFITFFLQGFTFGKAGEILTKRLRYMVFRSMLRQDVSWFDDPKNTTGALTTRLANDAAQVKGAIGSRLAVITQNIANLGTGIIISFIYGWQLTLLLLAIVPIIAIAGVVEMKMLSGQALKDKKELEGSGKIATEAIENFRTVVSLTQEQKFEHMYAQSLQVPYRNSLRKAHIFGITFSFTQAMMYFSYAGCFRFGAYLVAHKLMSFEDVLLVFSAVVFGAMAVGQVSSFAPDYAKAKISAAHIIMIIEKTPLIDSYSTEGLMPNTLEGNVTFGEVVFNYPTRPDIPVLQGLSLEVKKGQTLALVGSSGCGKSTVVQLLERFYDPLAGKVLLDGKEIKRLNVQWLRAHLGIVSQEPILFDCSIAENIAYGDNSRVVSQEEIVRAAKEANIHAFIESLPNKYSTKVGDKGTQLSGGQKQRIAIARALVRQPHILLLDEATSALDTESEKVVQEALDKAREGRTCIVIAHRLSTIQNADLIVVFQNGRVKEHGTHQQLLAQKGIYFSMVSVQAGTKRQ

One data set has as its target T1, ATP-dependent translocase ABCB1 (Homo sapiens, UniProt P08183). The data set is described as follows: Inhibition of human MDR1 transfected in mouse L5178Y cells assessed as fluorescence activity ratio at 4 ug/ml after 10 mins by rhodamine 123 dye based fluorescence analysis.
Conditions: not given
The format is cell-based.
On to `Cc1ccc(/C=C2\CN(C(=O)CCSCCS(=O)(=O)O)C/C(=C\c3ccc(C)cc3)C2=O)cc1`, for which the Ratio is reported as 1.2.
In the case of `COc1ccc(/C=C2\CN(C(=O)CCSCCO)C/C(=C\c3ccc(OC)cc3)C2=O)cc1`, the Ratio is on record as 37.1.
For `O=C1/C(=C/c2ccc(Cl)cc2)CN(C(=O)CCSCCS(=O)(=O)O)C/C1=C\c1ccc(Cl)cc1`, the Ratio is listed as 1.14.
`COc1ccc(/C=C2\CN(C(=O)CCSCCS(=O)(=O)O)C/C(=C\c3ccc(OC)cc3)C2=O)cc1`: the Ratio worked out at 1.27.
As for `COc1ccc(/C=C2\CN(C(=O)CCSCCS)C/C(=C\c3ccc(OC)cc3)C2=O)cc1`, the Ratio turned out to be 18.9.
For `O=C1/C(=C/c2ccccc2)CN(C(=O)CCSCCS(=O)(=O)O)C/C1=C\c1ccccc1`, the Ratio is listed as 1.14.
The same measure, in the same setting: the same measure for `O=C1/C(=C/c2ccccc2)CN(C(=O)CCSCCO)C/C1=C\c1ccccc1`: 4.71.
Turning to `O=C1/C(=C/c2ccc([N+](=O)[O-])cc2)CN(C(=O)CCSCCO)C/C1=C\c1ccc([N+](=O)[O-])cc1`, the Ratio came out at 8.86.
As to `O=C1/C(=C/c2ccc(Cl)cc2)CN(C(=O)CCSCCO)C/C1=C\c1ccc(Cl)cc1`, the Ratio is recorded as 49.2.
The same measure, in the same setting: the same measure for `Cc1ccc(/C=C2\CN(C(=O)CCSCCO)C/C(=C\c3ccc(C)cc3)C2=O)cc1`: 55.4; for `O=C1/C(=C/c2ccc([N+](=O)[O-])cc2)CN(C(=O)CCSCCS(=O)(=O)O)C/C1=C\c1ccc([N+](=O)[O-])cc1`: 1.14.

A further data set concerns the target T1, ATP-dependent translocase ABCB1. As to the kind of experiment: Inhibition of human MDR1 transfected in mouse L5178Y cells assessed as fluorescence activity ratio at 40 ug/ml after 10 mins by rhodamine 123 dye based fluorescence analysis. In kind it is cell-based.
Conditions: not given
As for `Cc1ccc(/C=C2\CN(C(=O)CCSCCS(=O)(=O)O)C/C(=C\c3ccc(C)cc3)C2=O)cc1`, the Ratio was 1.6.
Regarding `COc1ccc(/C=C2\CN(C(=O)CCSCCO)C/C(=C\c3ccc(OC)cc3)C2=O)cc1`, the Ratio is on record as 85.1.
In the case of `O=C1/C(=C/c2ccc(Cl)cc2)CN(C(=O)CCSCCS(=O)(=O)O)C/C1=C\c1ccc(Cl)cc1`, the Ratio is 1.71.
Take `COc1ccc(/C=C2\CN(C(=O)CCSCCS(=O)(=O)O)C/C(=C\c3ccc(OC)cc3)C2=O)cc1`: the Ratio was 3.23.
As for `COc1ccc(/C=C2\CN(C(=O)CCSCCS)C/C(=C\c3ccc(OC)cc3)C2=O)cc1`, the Ratio was determined as 126.
For `O=C1/C(=C/c2ccccc2)CN(C(=O)CCSCCS(=O)(=O)O)C/C1=C\c1ccccc1`, the Ratio is reported as 1.2.
As for `O=C1/C(=C/c2ccccc2)CN(C(=O)CCSCCO)C/C1=C\c1ccccc1`, the Ratio was found to be 42.4.
For the compound `O=C1/C(=C/c2ccc([N+](=O)[O-])cc2)CN(C(=O)CCSCCO)C/C1=C\c1ccc([N+](=O)[O-])cc1`, the Ratio is reported as 20.
In the case of `O=C1/C(=C/c2ccc(Cl)cc2)CN(C(=O)CCSCCO)C/C1=C\c1ccc(Cl)cc1`, the Ratio was 45.
`Cc1ccc(/C=C2\CN(C(=O)CCSCCO)C/C(=C\c3ccc(C)cc3)C2=O)cc1`: the Ratio amounted to 44.4.
For the compound `O=C1/C(=C/c2ccc([N+](=O)[O-])cc2)CN(C(=O)CCSCCS(=O)(=O)O)C/C1=C\c1ccc([N+](=O)[O-])cc1`, the Ratio is listed as 1.71.

The target is the same in a further data set. The data set is described as follows: Ratio of human MDR1 modulation transfected in mouse L5178Y cells at 40 ug/ml to human MDR1 modulation transfected in mouse L5178Y cells at 4 ug/ml.
Conditions: not given
In kind it is cell-based.
Regarding `Cc1ccc(/C=C2\CN(C(=O)CCSCCS(=O)(=O)O)C/C(=C\c3ccc(C)cc3)C2=O)cc1`, the Ratio amounted to 1.33.
In the case of `COc1ccc(/C=C2\CN(C(=O)CCSCCO)C/C(=C\c3ccc(OC)cc3)C2=O)cc1`, the Ratio amounted to 2.29.
For the compound `O=C1/C(=C/c2ccc(Cl)cc2)CN(C(=O)CCSCCS(=O)(=O)O)C/C1=C\c1ccc(Cl)cc1`, the Ratio was determined as 1.5.
In the case of `COc1ccc(/C=C2\CN(C(=O)CCSCCS(=O)(=O)O)C/C(=C\c3ccc(OC)cc3)C2=O)cc1`, the Ratio is recorded as 2.54.
Turning to `COc1ccc(/C=C2\CN(C(=O)CCSCCS)C/C(=C\c3ccc(OC)cc3)C2=O)cc1`, the Ratio was determined as 6.67.
For `O=C1/C(=C/c2ccccc2)CN(C(=O)CCSCCS(=O)(=O)O)C/C1=C\c1ccccc1`, the Ratio is listed as 1.05.
As to `O=C1/C(=C/c2ccccc2)CN(C(=O)CCSCCO)C/C1=C\c1ccccc1`, the Ratio turned out to be 9.
Still for that read-out and setting: the figure for `O=C1/C(=C/c2ccc([N+](=O)[O-])cc2)CN(C(=O)CCSCCO)C/C1=C\c1ccc([N+](=O)[O-])cc1` is 2.26.
As for `O=C1/C(=C/c2ccc(Cl)cc2)CN(C(=O)CCSCCO)C/C1=C\c1ccc(Cl)cc1`, the Ratio is 0.92.
With `Cc1ccc(/C=C2\CN(C(=O)CCSCCO)C/C(=C\c3ccc(C)cc3)C2=O)cc1`, the Ratio worked out at 0.8.
As to `O=C1/C(=C/c2ccc([N+](=O)[O-])cc2)CN(C(=O)CCSCCS(=O)(=O)O)C/C1=C\c1ccc([N+](=O)[O-])cc1`, the Ratio is 1.5.

System in another data set: not listed separately
As to the kind of experiment: Cytotoxicity against human HSC2 cells after 48 hrs by MTT assay. In kind it is functional. As to conditions: HSC-2, 48 h, pooled result: one value given for 3 cell lines, strains, targets or settings. The gist of the method:
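Compounds were incubated with cells at 37 °C for 48 hr. HSC-2 and HSC-4 squamous carcinoma cells were grown in supplemented DMEM, and viability was read by MTT. HL-60 promyelocytic leukemia cells were grown in supplemented RPMI1640, and viability was read by trypan blue exclusion. CC50 is the concentration killing 50% of cells, reported as an average.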
Turning to `Cc1ccc(/C=C2\CN(C(=O)CCSCCS(=O)(=O)O)C/C(=C\c3ccc(C)cc3)C2=O)cc1`, it took 126 µM to reach half-maximal cytotoxicity (CC50).
Turning to `COc1ccc(/C=C2\CN(C(=O)CCSCCO)C/C(=C\c3ccc(OC)cc3)C2=O)cc1`, the 50% cytotoxic concentration (CC50) came to 2.67 µM.
The compound `O=C1/C(=C/c2ccc(Cl)cc2)CN(C(=O)CCSCCS(=O)(=O)O)C/C1=C\c1ccc(Cl)cc1` returned a CC50 of 29.7 µM.
Consider `COc1ccc(/C=C2\CN(C(=O)CCSCCS(=O)(=O)O)C/C(=C\c3ccc(OC)cc3)C2=O)cc1`, for which half-maximal cytotoxicity (CC50) was put at 91.7 µM.
In turn, `N[C@@H](Cc1ccc(N(CCCl)CCCl)cc1)C(=O)O` registered a cytotoxic concentration (CC50) of 14 µM.
On the same count and under the same terms, the figure for `COc1ccc(/C=C2\CN(C(=O)CCSCCS)C/C(=C\c3ccc(OC)cc3)C2=O)cc1` is 3.37 µM; for `O=C1/C(=C/c2ccccc2)CN(C(=O)CCSCCS(=O)(=O)O)C/C1=C\c1ccccc1` it is 154 µM; for `O=C1/C(=C/c2ccccc2)CN(C(=O)CCSCCO)C/C1=C\c1ccccc1` it is 1.53 µM.
`O=C1/C(=C/c2ccc([N+](=O)[O-])cc2)CN(C(=O)CCSCCO)C/C1=C\c1ccc([N+](=O)[O-])cc1` showed a CC50 of 0.39 µM.
Still for that read-out and setting: the same measure for `O=C1/C(=C/c2ccc(Cl)cc2)CN(C(=O)CCSCCO)C/C1=C\c1ccc(Cl)cc1`: 0.66 µM; for `Cc1ccc(/C=C2\CN(C(=O)CCSCCO)C/C(=C\c3ccc(C)cc3)C2=O)cc1`: 1.56 µM; for `O=C1/C(=C/c2ccc([N+](=O)[O-])cc2)CN(C(=O)CCSCCS(=O)(=O)O)C/C1=C\c1ccc([N+](=O)[O-])cc1`: 4.73 µM.

The target of another data set is T1, ATP-dependent translocase ABCB1. As to the kind of experiment: Potency index, ratio of compound activity to verapamil hydrochloride activity for human MDR1 modulation transfected in mouse L5178Y cells at 4 ug/ml. The format is cell-based.
Conditions: not given
Take `COc1ccc(/C=C2\CN(C(=O)CCSCCO)C/C(=C\c3ccc(OC)cc3)C2=O)cc1`: the Ratio is listed as 9.
